Eight molecules from ChEMBL document CHEMBL3217604, “4-Alkyloxyimino-cytosine nucleotides: tethering approaches to molecular probes for the P2Y6 receptor” (Medchemcomm, 2013) can be followed below.

Activity calls are given as the source filed them. No cut-off for these calls is given here. Some results are limits rather than exact numbers.

Test [1] addresses T1, P2Y purinoceptor 4 (Homo sapiens, UniProt P51582). Description: Agonist activity at human recombinant P2Y4 receptor expressed in human 1321N1 cells using [3H]inositol as substrate assessed as [3H]inositol phosphate formation after 30 mins by liquid scintillation counting analysis. The format is functional, cell-based. The gist of the method:
(§1)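 PLC activation measured in 1321N1 human astrocytoma cells stably expressing recombinant hP2Y2, hP2Y4 or hP2Y6 receptor; potency given as EC50 or % activation.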

Test [2] has as its target T2, P2Y purinoceptor 6 (Homo sapiens, UniProt Q15077). Description: Agonist activity at human recombinant P2Y6 receptor expressed in human 1321N1 cells using [3H]inositol as substrate assessed as [3H]inositol phosphate formation after 30 mins by liquid scintillation counting analysis. The format is functional, cell-based. The gist of the method: as §1
A further test addresses P2Y purinoceptor 2 (Homo sapiens, UniProt P41231). Description: Agonist activity at human recombinant P2Y2 receptor expressed in human 1321N1 cells using [3H]inositol as substrate assessed as [3H]inositol phosphate formation after 30 mins by liquid scintillation counting analysis. It is filed as functional, cell-based. The gist of the method: as §1
Test [3] deals with T1, P2Y purinoceptor 4. Put plainly: Agonist activity at human recombinant P2Y4 receptor expressed in human 1321N1 cells using [3H]inositol as substrate assessed as [3H]inositol phosphate formation at 10 uM after 30 mins by liquid scintillation counting analysis. The format is functional, cell-based. The gist of the method: as §1
The target in test [4] is T2, P2Y purinoceptor 6. Put plainly: Binding affinity to human recombinant P2Y6 receptor expressed in human 1321N1 cells at 500 nM after 60 mins by fluorescence microscopy in presence of MRS2578. It is filed as cell-based. The gist of the method:
(§2)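 P2Y6R-expressing 1321N1 cells preincubated 30 min at 37 °C with 500 nM MRS2957 or MRS2578, then exposed to 500 nM fluorescent agonist for 60 min at 37 °C; imaged by fluorescence microscopy (excitation 495 nm, emission 519 nm).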

Test [5] has as its target T2, P2Y purinoceptor 6. Description: Binding affinity to human recombinant P2Y6 receptor expressed in human 1321N1 cells after 2 mins by flow cytometry in presence of MRS2578. The format is cell-based. The gist of the method: (§3)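 1321N1-P2Y6R cells preincubated 30 min with known ligand (UDP 10 μM, MRS2957 0.5 μM, MRS2578 1 μM), then briefly exposed (2 min) to fluorescent agonist; labeling quantified by flow cytometry.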
Background: In flow cytometry, cells or beads pass a laser one at a time.

The target in test [6] is T3, P2Y purinoceptor 14 (Homo sapiens) (UniProt Q15391).
T3 sequence (whole entry): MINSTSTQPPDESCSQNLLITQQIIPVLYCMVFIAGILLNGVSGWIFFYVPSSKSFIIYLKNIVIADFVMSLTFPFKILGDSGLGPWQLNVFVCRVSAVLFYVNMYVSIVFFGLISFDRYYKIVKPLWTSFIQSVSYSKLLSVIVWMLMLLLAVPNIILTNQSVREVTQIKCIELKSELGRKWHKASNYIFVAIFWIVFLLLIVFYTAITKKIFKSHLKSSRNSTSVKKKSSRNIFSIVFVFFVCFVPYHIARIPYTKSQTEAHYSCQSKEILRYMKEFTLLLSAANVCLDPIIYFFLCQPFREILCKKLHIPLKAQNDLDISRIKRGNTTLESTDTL
Description: Agonist activity at human P2Y14 receptor expressed in rat C6 cells assessed as inhibition of forskolin-stimulated adenylate cyclase up to 10 uM. The format is functional, cell-based.

Test [7] has as its target T2, P2Y purinoceptor 6. Description: Binding affinity to human recombinant P2Y6 receptor expressed in human 1321N1 cells at 10 nM to 10 uM after 60 mins by flow cytometry relative to control. The format is cell-based. The gist of the method:
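Flow cytometry of 1321N1-P2Y6R and control 1321N1 cells after 60 min with 10 nM to 10 μM fluorescent ligand.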

For test [8], the target named is T2, P2Y purinoceptor 6. Description: Agonist activity at human recombinant P2Y6 receptor expressed in human 1321N1 cells assessed as compound internalization at 1 uM after 60 mins by confocal microscopy in presence of sucrose. The format is cell-based. The gist of the method:
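P2Y6R-expressing 1321N1 cells incubated with 1 μM fluorescent agonist for 60 min at 37 °C in medium containing 0.4 M sucrose; labeling imaged by confocal microscopy.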

Test [9] addresses T2, P2Y purinoceptor 6. Put plainly: Binding affinity to human recombinant P2Y6 receptor expressed in human 1321N1 cells at 500 nM after 3 hrs by flow cytometry in presence of UDP relative to control. The format is cell-based. The gist of the method:
(§4)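 Saturation labeling by flow cytometry, 10 nM to 1.5 μM fluorescent ligand, 3 h at 37 °C on 1321N1-P2Y6R cells; nonspecific binding with 100 μM UDP; autofluorescence from ligand-free cells; values as MESF.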

The target of test [10] is T2, P2Y purinoceptor 6. Description: Binding affinity to human recombinant P2Y6 receptor expressed in human 1321N1 cells assessed as surface bound fraction at 400 nM after 60 mins by flow cytometry in sucrose containing media. The format is cell-based. The gist of the method:
(§5)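 1321N1-P2Y6R cells incubated with 400 nM fluorescent ligand at 37 °C for 60 min; nonspecific binding with 100 μM UDP; surface fraction in 0.4 M sucrose medium; internalized fraction as acid-insensitive fluorescence after 3 × 5 min acid wash (pH 3.5); fluorescence converted to MESF, nonspecific subtracted.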

Test [11] addresses T2, P2Y purinoceptor 6. Put plainly: Binding affinity to human recombinant P2Y6 receptor expressed in human 1321N1 cells at 10 nM to 1.5 uM after 3 hrs by flow cytometry relative to control. It is filed as cell-based. The gist of the method: as §4
The target in test [12] is T2, P2Y purinoceptor 6. Put plainly: Binding affinity to human recombinant P2Y6 receptor expressed in human 1321N1 cells assessed as association rate constant at 400 nM by flow cytometry. The format is cell-based. The gist of the method:
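Flow cytometric kinetics of 400 nM fluorescent ligand binding to 1321N1-P2Y6R cells at 37 °C; nonspecific binding defined with 100 μM UDP; association rate constant k1 derived from time course.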

For test [13], the target named is T2, P2Y purinoceptor 6. Put plainly: Binding affinity to human recombinant P2Y6 receptor expressed in human 1321N1 cells assessed as compound internalization measured as the acid-insensitive fraction following acid wash at 400 nM after 60 mins by flow cytometry. The format is cell-based. The gist of the method:
as §5

The target of test [14] is P2Y purinoceptor 1 (Homo sapiens) (UniProt P47900). Description: Binding affinity to P2Y1 receptor (unknown origin) expressed in human 1321N1 cells at 400 nM after 60 mins by flow cytometry. The format is cell-based.
Sequence of P2Y purinoceptor 1 (Homo sapiens) (P47900 whole entry): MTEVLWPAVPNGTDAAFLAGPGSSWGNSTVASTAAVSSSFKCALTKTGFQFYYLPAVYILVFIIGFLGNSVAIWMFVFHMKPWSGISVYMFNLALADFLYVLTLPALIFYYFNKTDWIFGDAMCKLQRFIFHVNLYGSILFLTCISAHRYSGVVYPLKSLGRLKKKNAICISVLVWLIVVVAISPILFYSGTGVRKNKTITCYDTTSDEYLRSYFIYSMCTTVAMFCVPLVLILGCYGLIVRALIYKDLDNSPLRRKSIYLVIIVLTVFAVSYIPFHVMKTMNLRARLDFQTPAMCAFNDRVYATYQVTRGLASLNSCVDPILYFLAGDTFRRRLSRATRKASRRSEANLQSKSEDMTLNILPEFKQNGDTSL
Test [15] concerns the target T2, P2Y purinoceptor 6. Put plainly: Binding affinity to human recombinant P2Y6 receptor expressed in human 1321N1 cells after 2 mins by flow cytometry in presence of UDP. The format is cell-based. The gist of the method:
as §3

Test [16] addresses T2, P2Y purinoceptor 6. Put plainly: Binding affinity to human recombinant P2Y6 receptor expressed in human 1321N1 cells at 400 nM after 3 hrs by flow cytometry. The format is cell-based. The gist of the method: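 FCM histogram of 1321N1-P2Y6R cells after 3 h incubation with 400 nM fluorescent ligand; total, nonspecific and autofluorescence measured; three independent experiments.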

Test [17] is filed under the species Homo sapiens. Put plainly: Selectivity ratio of EC50 for human recombinant P2Y4 receptor to EC50 for human recombinant P2Y6 receptor.
The species entered for test [18] is Homo sapiens. Description: Selectivity ratio of EC50 for human recombinant P2Y2 receptor to EC50 for human recombinant P2Y6 receptor.
Test [19] deals with T2, P2Y purinoceptor 6. Description: Binding affinity to human recombinant P2Y6 receptor expressed in human 1321N1 cells at 400 nM after 60 mins by flow cytometry at 400 nM after 60 mins by flow cytometry. The format is cell-based. The gist of the method:
as §5

In test [20] the target is T2, P2Y purinoceptor 6. Description: Agonist activity at human recombinant P2Y6 receptor expressed in human 1321N1 cells assessed as compound internalization at 2 uM after 60 mins by confocal microscopy. The format is cell-based. The gist of the method:
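Confocal microscopy of P2Y6R-expressing 1321N1 cells after 60 min at 37 °C with 2 μM fluorescent agonist; cells without ligand served as control.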

In test [21] the target is T2, P2Y purinoceptor 6. Put plainly: Binding affinity to human recombinant P2Y6 receptor expressed in human 1321N1 cells at 500 nM after 60 mins by fluorescence microscopy in presence of MRS2957. The format is cell-based. The gist of the method:
as §2

Test [22] concerns the target T2, P2Y purinoceptor 6. Description: Binding affinity to human recombinant P2Y6 receptor expressed in human 1321N1 cells after 2 mins by flow cytometry in presence of MRS2957. It is filed as cell-based. The gist of the method:
as §3

In test [23] the target is T2, P2Y purinoceptor 6. Description: Binding affinity to human recombinant P2Y6 receptor expressed in human 1321N1 cells at 100 nM to 1 uM by flow cytometry in presence of UDP. The format is cell-based. The gist of the method:
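1321N1 cells with or without P2Y6R labeled with 100 nM to 1 μM Cy5 conjugate; blockade tested with 100 μM UDP; read by flow cytometry.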

Sequence of P2Y purinoceptor 2 (P41231 whole entry): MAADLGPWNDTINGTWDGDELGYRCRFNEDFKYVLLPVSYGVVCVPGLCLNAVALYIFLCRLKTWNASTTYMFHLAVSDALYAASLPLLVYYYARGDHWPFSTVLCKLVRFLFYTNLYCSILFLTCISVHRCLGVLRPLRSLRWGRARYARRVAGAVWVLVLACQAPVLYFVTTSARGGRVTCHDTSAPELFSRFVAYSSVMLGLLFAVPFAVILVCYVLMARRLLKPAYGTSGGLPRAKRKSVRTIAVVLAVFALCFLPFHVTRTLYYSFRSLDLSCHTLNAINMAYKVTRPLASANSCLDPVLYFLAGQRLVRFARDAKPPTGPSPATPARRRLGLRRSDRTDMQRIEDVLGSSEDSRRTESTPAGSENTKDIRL
T1 sequence (P51582 whole entry): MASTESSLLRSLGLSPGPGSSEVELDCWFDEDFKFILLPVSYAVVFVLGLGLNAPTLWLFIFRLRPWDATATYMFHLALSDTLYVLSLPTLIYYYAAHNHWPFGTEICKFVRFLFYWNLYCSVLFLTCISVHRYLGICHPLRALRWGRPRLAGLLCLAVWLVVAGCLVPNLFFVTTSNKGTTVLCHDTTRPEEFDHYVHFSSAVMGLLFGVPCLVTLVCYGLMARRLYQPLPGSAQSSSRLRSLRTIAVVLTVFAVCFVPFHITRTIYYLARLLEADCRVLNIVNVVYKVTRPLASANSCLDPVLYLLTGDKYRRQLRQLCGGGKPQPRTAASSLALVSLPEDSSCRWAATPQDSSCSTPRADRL
T2 sequence (Q15077 whole entry): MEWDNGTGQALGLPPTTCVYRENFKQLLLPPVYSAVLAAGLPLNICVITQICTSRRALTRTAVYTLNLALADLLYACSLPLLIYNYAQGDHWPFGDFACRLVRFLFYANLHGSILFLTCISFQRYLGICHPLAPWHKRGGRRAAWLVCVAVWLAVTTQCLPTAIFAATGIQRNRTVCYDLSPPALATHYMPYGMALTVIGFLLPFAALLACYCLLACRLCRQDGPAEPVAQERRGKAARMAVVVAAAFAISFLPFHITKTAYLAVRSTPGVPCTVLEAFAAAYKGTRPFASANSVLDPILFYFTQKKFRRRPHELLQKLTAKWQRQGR

As usually defined, the EC50 is the concentration needed to bring the measured effect to its halfway point. In the case of `O=c1[nH]/c(=N\OCc2ccc(Br)cc2)ccn1[C@@H]1O[C@H](COP(=O)(O)OP(=O)(O)O)[C@@H](O)[C@H]1O`, the figures for the EC50 at P2Y purinoceptor 4 [1], at P2Y purinoceptor 6 [2] and at P2Y purinoceptor 2 were 7440 nM, 32 nM and 5200 nM, respectively.

On to `O=c1[nH]/c(=N\OCc2ccc(I)cc2)ccn1[C@@H]1O[C@H](COP(=O)(O)OP(=O)(O)O)[C@@H](O)[C@H]1O`, for which the half-maximal effective concentration (EC50) at P2Y purinoceptor 6 [2] amounted to 148 nM. For the same molecule, the Activity at P2Y purinoceptor 4 [3] is under 50%.

Regarding `N=c1ccc2c(-c3ccc(C(=O)NCCCCCCn4cc(CCC#Cc5cccc(CO/N=c6/ccn([C@@H]7O[C@H](COP(=O)(O)OP(=O)(O)O)[C@@H](O)[C@H]7O)c(=O)[nH]6)c5)nn4)cc3C(=O)O)c3ccc(N)c(S(=O)(=O)O)c3oc-2c1S(=O)(=O)O`, the outcome (at P2Y purinoceptor 6 [4]; on P2Y purinoceptor 6 [5]; at P2Y purinoceptor 6 [8]; in test [14]; at P2Y purinoceptor 6 [15]; at P2Y purinoceptor 6 [21]) was inactive. Moreover, the outcome at P2Y purinoceptor 6 [22] was inactive. The inhibition result in [6] is “inactive”. Moreover, the outcome at P2Y purinoceptor 6 [7], on P2Y purinoceptor 6 [11], at P2Y purinoceptor 6 [16] and on P2Y purinoceptor 6 [20] was Active. The Ratio on P2Y purinoceptor 6 [9] is 4. Further, the Activity was 17% at P2Y purinoceptor 6 [10], 77% at P2Y purinoceptor 6 [13], under 50% at P2Y purinoceptor 4 [3] and 23% on P2Y purinoceptor 6 [19]. For the same molecule, on P2Y purinoceptor 6 [12], the K was found to be 0.019 min⁻¹. The half-maximal effective concentration (EC50) came to 9 nM on P2Y purinoceptor 6 [2] and 2500 nM at P2Y purinoceptor 2. In addition, the figures for the Ratio EC50 in the test listed under Homo sapiens [17] and in the test listed under Homo sapiens [18] were over 1100 and 280, respectively.

On to `CN1/C(=C/C=C/C=C/C2=[N+](CCCCCCC(=O)NCCCCCCn3cc(CCC#Cc4cccc(CO/N=c5/ccn([C@@H]6O[C@H](COP(=O)(O)OP(=O)(O)O)[C@@H](O)[C@H]6O)c(=O)[nH]5)c4)nn3)c3ccccc3C2(C)C)C(C)(C)c2ccccc21`, for which the result at P2Y purinoceptor 6 [23] was inactive.

As to `CO/N=c1/ccn([C@@H]2O[C@H](COP(=O)(O)OP(=O)(O)OP(=O)(O)Oc3ccc4ccccc4c3)[C@@H](O)[C@H]2O)c(=O)[nH]1`, the concentration giving a half-maximal response (EC50) on P2Y purinoceptor 6 [2] came to 731 nM; on P2Y purinoceptor 2, 2900 nM. The Activity on P2Y purinoceptor 4 [3] was under 50%.

Regarding `O=c1ccn([C@@H]2O[C@H](COP(=O)(O)OP(=O)(O)OP(=O)(O)OC[C@H]3O[C@@H](n4cc/c(=N/OCc5ccccc5)[nH]c4=O)[C@H](O)[C@@H]3O)[C@@H](O)[C@H]2O)c(=O)[nH]1`, the concentration giving a half-maximal response (EC50) at P2Y purinoceptor 4 [1] amounted to 636 nM; on P2Y purinoceptor 6 [2], 126 nM; at P2Y purinoceptor 2, 1700 nM.

As to `CC(=O)NCCn1cc(CCOP(=O)(O)OP(=O)(O)OP(=O)(O)OC[C@H]2O[C@@H](n3cc/c(=N/OCc4ccccc4)[nH]c3=O)[C@H](O)[C@@H]2O)nn1`, the EC50 was found to be 3300 nM at P2Y purinoceptor 4 [1], 879 nM at P2Y purinoceptor 6 [2] and 3800 nM on P2Y purinoceptor 2.

Consider `O=c1[nH]/c(=N\OCc2cccc(I)c2)ccn1[C@@H]1O[C@H](COP(=O)(O)OP(=O)(O)O)[C@@H](O)[C@H]1O`, for which the 50% effective concentration (EC50) at P2Y purinoceptor 4 [1] amounted to 352 nM; at P2Y purinoceptor 6 [2], 19 nM; at P2Y purinoceptor 2, 2500 nM.
